Laboratory results: ChEMBL document CHEMBL1158842, “Antiproliferative triterpene saponins from Entada africana” (J Nat Prod, 2006)

Columns and labels:
[1] = tested on: WEHI-164; test: Antiproliferative activity against mouse WEHI164 cells after 72 hrs by MTT conversion assay; format: functional, cell-based
Procedure, shortened: (§1)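 Cells (3.4 × 10^4 per well) adhered 2 h at 37 °C, 5% CO2; medium replaced with fresh medium and 1:4 serial dilutions of test compound added, then incubated 72 h; 6-mercaptopurine serial dilutions in some experiments. Viability by MTT conversion, OD read at 620 nm; % dead cells = 100 − (OD treated/OD control) × 100.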

[2] = tested on: HEK293; test: Antiproliferative activity against HEK293 cells after 72 hrs by MTT conversion assay; format: cell-based, Homo sapiens; procedure, shortened: as §1
[3] = tested on: J774.A1; test: Antiproliferative activity against mouse J774A1 cells after 72 hrs by MTT conversion assay; format: cell-based; conditions: J774.A1, 72 h; procedure, shortened: as §1
[4] = Mus musculus, WEHI-164, 72 h, read-out: IC50
[5] = Homo sapiens, HEK293, 72 h, read-out: IC50

Compound | IC50 ([1]; wehi-164) | IC50 ([2]; hek293) | IC50 [3] [µM] | IC50 [1, 4] [µM] | IC50 [2, 5] [µM]
CC(=O)N[C@H]1[C@H](O[C@H]2CC[C@]3(C)[C@H]4CC=C5[C@@H]6CC(C)(C)CC[C@]6(C(=O)O[C@@H]6O[C@H](COC(C)=O)[C@@H](O)[C@H](O[C@@H]7OC[C@@H](O)[C@H](O)[C@H]7O)[C@H]6O[C@@H]6OC[C@@H](O)[C@H](O[C@@H]7OC[C@](O)(CO)[C@H]7O)[C@H]6O)[C@H](O)C[C@@]5(C)[C@]4(C)CC[C@H]3C2(C)C)O[C@H](CO[C@@H]2OC[C@H](O)[C@H](O[C@@H]3OC[C@@H](O)[C@H](O)[C@H]3O)[C@H]2O)[C@@H](O[C@@H]2O[C@H](CO)[C@@H](O)[C@H](O)[C@H]2O)[C@@H]1O | Not Traceable | Not Traceable | 2.9 |  | 
C=C[C@@](C)(O)CC/C=C(\C)C(=O)O[C@@H]1[C@@H](OC(=O)/C=C/c2ccccc2)[C@H](O[C@H]2[C@H](O)[C@@H](COC(C)=O)O[C@@H](OC(=O)[C@]34CCC(C)(C)C[C@H]3C3=CC[C@@H]5[C@@]6(C)CC[C@H](O[C@@H]7O[C@H](CO[C@@H]8OC[C@H](O)[C@H](O[C@@H]9OC[C@@H](O)[C@H](O)[C@H]9O)[C@H]8O)[C@@H](O[C@@H]8O[C@H](CO)[C@@H](O)[C@H](O)[C@H]8O)[C@H](O)[C@H]7NC(C)=O)C(C)(C)[C@@H]6CC[C@@]5(C)[C@]3(C)C[C@H]4O)[C@@H]2O[C@@H]2OC[C@@H](O)[C@H](O[C@@H]3OC[C@](O)(CO)[C@H]3O)[C@H]2O)OC[C@H]1O |  |  | 0.84 | 0.38 | 0.36
CC(=O)N[C@H]1[C@H](O[C@H]2CC[C@]3(C)[C@H]4CC=C5[C@@H]6CC(C)(C)CC[C@]6(C(=O)O[C@@H]6O[C@H](CO)[C@@H](O)[C@H](O[C@@H]7OC[C@@H](O)[C@H](O)[C@H]7O)[C@H]6O[C@@H]6OC[C@@H](O)[C@H](O[C@@H]7OC[C@](O)(CO)[C@H]7O)[C@H]6O)[C@H](O)C[C@@]5(C)[C@]4(C)CC[C@H]3C2(C)C)O[C@H](CO[C@@H]2OC[C@H](O)[C@H](O[C@@H]3OC[C@@H](O)[C@H](O)[C@H]3O)[C@H]2O)[C@@H](O[C@@H]2O[C@H](CO)[C@@H](O)[C@H](O)[C@H]2O)[C@@H]1O | Not Traceable | Not Traceable | 1.2 |  | 
C=C[C@](C)(O)CC/C=C(\C)C(=O)O[C@@H]1[C@@H](O)[C@H](O[C@H]2[C@H](O)[C@@H](COC(C)=O)O[C@@H](OC(=O)[C@]34CCC(C)(C)C[C@H]3C3=CC[C@@H]5[C@@]6(C)CC[C@H](O[C@@H]7O[C@H](CO[C@@H]8OC[C@H](O)[C@H](O[C@@H]9OC[C@@H](O)[C@H](O)[C@H]9O)[C@H]8O)[C@@H](O[C@@H]8O[C@H](CO)[C@@H](O)[C@H](O)[C@H]8O)[C@H](O)[C@H]7NC(C)=O)C(C)(C)[C@@H]6CC[C@@]5(C)[C@]3(C)C[C@H]4O)[C@@H]2O[C@@H]2OC[C@@H](O)[C@H](O[C@@H]3OC[C@](O)(CO)[C@H]3O)[C@H]2O)OC[C@H]1O |  |  | 0.52 | 0.49 | 0.27
CC(=O)N[C@H]1[C@H](O[C@H]2CC[C@]3(C)[C@H]4CC=C5[C@@H]6CC(C)(C)CC[C@]6(C(=O)O[C@@H]6O[C@H](COC(C)=O)[C@@H](O)[C@H](O[C@@H]7OC[C@@H](O)[C@H](O)[C@H]7O)[C@H]6O[C@@H]6OC[C@@H](O)[C@H](O[C@@H]7OC[C@](O)(CO)[C@H]7O)[C@H]6O)[C@H](O)C[C@@]5(C)[C@]4(C)CC[C@H]3C2(C)C)O[C@H](CO[C@@H]2OC[C@H](O)[C@H](O[C@@H]3OC[C@H](O)[C@H](O)[C@H]3O)[C@H]2O)[C@@H](O[C@@H]2O[C@H](CO)[C@@H](O)[C@H](O)[C@H]2O)[C@@H]1O | Not Traceable | Not Traceable | 3.1 |  | 
C=C[C@](C)(O)CC/C=C(\C)C(=O)O[C@@H]1[C@@H](O)[C@H](O[C@H]2[C@H](O)[C@@H](COC(C)=O)O[C@@H](OC(=O)[C@]34C[C@H](O)C(C)(C)C[C@H]3C3=CC[C@@H]5[C@@]6(C)CC[C@H](O[C@@H]7O[C@H](CO[C@@H]8OC[C@H](O)[C@H](O[C@@H]9OC[C@@H](O)[C@H](O)[C@H]9O)[C@H]8O)[C@@H](O[C@@H]8O[C@H](CO)[C@@H](O)[C@H](O)[C@H]8O)[C@H](O)[C@H]7NC(C)=O)C(C)(C)[C@@H]6CC[C@@]5(C)[C@]3(C)C[C@H]4O)[C@@H]2O[C@@H]2OC[C@@H](O)[C@H](O[C@@H]3OC[C@](O)(CO)[C@H]3O)[C@H]2O)OC[C@H]1O |  |  | 0.031 | 0.1 | 0.25
C=C[C@@](C)(O)CC/C=C(\C)C(=O)O[C@@H]1[C@@H](OC(=O)/C=C/c2ccccc2)[C@H](O[C@H]2[C@H](O)[C@@H](COC(C)=O)O[C@@H](OC(=O)[C@]34C[C@H](O)C(C)(C)C[C@H]3C3=CC[C@@H]5[C@@]6(C)CC[C@H](O[C@@H]7O[C@H](CO[C@@H]8OC[C@H](O)[C@H](O[C@@H]9OC[C@H](O)[C@H](O)[C@H]9O)[C@H]8O)[C@@H](O[C@@H]8O[C@H](CO)[C@@H](O)[C@H](O)[C@H]8O)[C@H](O)[C@H]7NC(C)=O)C(C)(C)[C@@H]6CC[C@@]5(C)[C@]3(C)C[C@H]4O)[C@@H]2O[C@@H]2OC[C@@H](O)[C@H](O[C@@H]3OC[C@](O)(CO)[C@H]3O)[C@H]2O)OC[C@H]1O |  |  | 3 | 2.7 | 2.8
CC(=O)N[C@H]1[C@H](O[C@H]2CC[C@]3(C)[C@H]4CC=C5[C@@H]6CC(C)(C)[C@@H](O)C[C@]6(C(=O)O[C@@H]6O[C@H](COC(C)=O)[C@@H](O)[C@H](O[C@@H]7OC[C@@H](O)[C@H](O)[C@H]7O)[C@H]6O[C@@H]6OC[C@@H](O)[C@H](O[C@@H]7OC[C@](O)(CO)[C@H]7O)[C@H]6O)[C@H](O)C[C@@]5(C)[C@]4(C)CC[C@H]3C2(C)C)O[C@H](CO[C@@H]2OC[C@H](O)[C@H](O[C@@H]3OC[C@@H](O)[C@H](O)[C@H]3O)[C@H]2O)[C@@H](O[C@@H]2O[C@H](CO)[C@@H](O)[C@H](O)[C@H]2O)[C@@H]1O |  |  | 2.2 | 2 | 3.9
CC(=O)N[C@H]1[C@H](O[C@H]2CC[C@]3(C)[C@H]4CC=C5[C@@H]6CC(C)(C)CC[C@]6(C(=O)O[C@@H]6O[C@H](COC(C)=O)[C@@H](O)[C@H](O[C@@H]7OC[C@@H](O)[C@H](O)[C@H]7OC(=O)/C=C/c7ccccc7)[C@H]6O[C@@H]6OC[C@@H](O)[C@H](O[C@@H]7OC[C@](O)(CO)[C@H]7O)[C@H]6O)[C@H](O)C[C@@]5(C)[C@]4(C)CC[C@H]3C2(C)C)O[C@H](CO[C@@H]2OC[C@H](O)[C@H](O[C@@H]3OC[C@@H](O)[C@H](O)[C@H]3O)[C@H]2O)[C@@H](O[C@@H]2O[C@H](CO)[C@@H](O)[C@H](O)[C@H]2O)[C@@H]1O |  |  | 0.98 | 0.94 | 0.56
